≈ marks a conversion by molar mass, not a printed value. Calls of active or inactive are those of the source. No cut-off for these calls is given here.
Tests used:
[1] = Cmax in NMRI mouse at 1200 mg/kg, sc; assay type: ADME, organism-based; parameters: dose 1200 mg/kg, route subcutaneous; settings: in vivo
[2] = Cmax in NMRI mouse at 60 mg/kg, sc; assay type: ADME, organism-based; parameters: dose 60 mg/kg, route subcutaneous; settings: in vivo
Method in brief: (§1)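 Single subcutaneous dicloxacillin doses were given to NMRI mice. EDTA plasma was assayed by microbiological bioassay with S. lutea ATCC 9391 (detection limit 1.5 mg/liter, linear to 100 mg/liter, CV ~5%). Cmax was obtained by noncompartmental analysis.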

Staphylococcus aureus [3] = experiment: Bactericidal activity against Staphylococcus aureus E19977 infected in human THP1 cells assessed as log reduction in bacterial count at 10 times MIC after 24 hrs by time-kill assay; assay type: functional, THP-1
Method in brief: (§2)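 Intracellular model in THP-1 macrophages: opsonized S. aureus was added at 4 bacteria per macrophage for 45 min. Non-phagocytized bacteria were removed by washing and brief PBS incubation with gentamicin (50 mg/liter). Cells were then incubated up to 24 h with a wide range of extracellular dicloxacillin concentrations. Result is change in log₁₀ CFU per mg cell protein from time zero. n = 3.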

[4] = Ratio of fAUC (24 hrs) in NMRI mouse at 340 mg/kg administered every 24 hrs to MIC for Staphylococcus aureus E19977
[5] = fT>MIC in Staphylococcus aureus E19977 infected NMRI mouse at 120 mg/kg administered every 6 hrs; assay type: functional
Method in brief: (§3)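 Calculated percentage of 24 h at steady state that free plasma DCX exceeds the strain MIC (microdilution, pH 7.4). Concentrations were simulated from single subcutaneous dose plasma curves in NMRI mice (S. lutea bioassay), adjusted with a square-root model of concentration-dependent free fraction from ultrafiltration. The regimen was dosed subcutaneously in mice infected intraperitoneally with 10^7.4 CFU, and peritoneal CFU were read after 24 h of therapy.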

Staphylococcus aureus [6] = experiment: Bacteriostatic activity against Staphylococcus aureus ATCC 25923 infected in human THP-1 cells at compound MIC after 24 hrs; assay type: functional, organism-based
Method in brief: (§4)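 Human THP-1 macrophages were infected with opsonized S. aureus at 4 bacteria per macrophage for 45 min. Non-phagocytized bacteria were removed by washing and a brief incubation in PBS with gentamicin 50 mg/liter. Cells were then incubated up to 24 h with DCX over a wide range of extracellular concentrations. The read-out was Δlog CFU per mg cell protein versus time zero (n = 3), with sigmoidal fitting and Cstatic by interpolation.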

[7] = fT>MIC in Staphylococcus aureus E19977 infected NMRI mouse at 120 mg/kg administered every 3 hrs; assay type: functional; method in brief: as §3
Staphylococcus aureus [8] = experiment: Bactericidal activity against Staphylococcus aureus E19977 assessed as log reduction in bacterial count at 10 times MIC after 24 hrs by time-kill assay; assay type: functional
Method in brief: (§5)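 Broth time-kill: MSSA at 10⁶ CFU/ml exposed to a wide range of dicloxacillin concentrations. CFU counted after 5 and 24 h and expressed as change in log₁₀ CFU/ml from time zero. Multiples refer to the MIC by CLSI microdilution at pH 7.4. n = 3.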

[9] = fT>MIC in Staphylococcus aureus E19977 infected NMRI mouse at 80 mg/kg administered every 8 hrs; assay type: functional; method in brief: as §3
[10] = fT>MIC in Staphylococcus aureus E19977 infected NMRI mouse at 80 mg/kg administered every 3 hrs
Mus musculus [11] = species: Mus musculus; experiment: Protein binding in NMRI mouse infected with Staphylococcus aureus E19977 at 10 mg/l by ultrafiltration; assay type: ADME, organism-based; settings: in vivo
Method in brief: (§6)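 Plasma binding was measured by ultrafiltration. EDTA blood from healthy mice, or from NMRI mice infected intraperitoneally for 6 h with E19977, was spiked with DCX at 10–400 mg/liter, with PBS controls. Samples were held 1 h at 37°C, then centrifuged through 30-kDa filters at 3,000 × g for 8 min at 37°C. Total and filtrate drug were measured by S. lutea bioassay.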

Staphylococcus aureus [12] = experiment: Antimicrobial activity against Staphylococcus aureus E19977 infected in human THP-1 cells after 24 hrs; assay type: functional, organism-based; settings: E19977, THP-1, 24 h; method in brief: as §4
[13] = fT>MIC in Staphylococcus aureus E19977 infected NMRI mouse at 300 mg/kg administered every 12 hrs; assay type: functional; method in brief: as §3
Staphylococcus aureus [14] = experiment: Antimicrobial activity against Staphylococcus aureus ATCC 25923 after 24 hrs; assay type: functional, organism-based; settings: ATCC 25923, 24 h
Method in brief: (§7)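 Extracellular broth time- and concentration-kill test. The inoculum was ~10⁶ CFU/ml, exposed to a wide range of DCX concentrations, with CFU counted after 5 and 24 h. The read-out was Δlog CFU/ml versus time zero (mean ± SD, n = 3). A sigmoidal fit with slope 1 gave Emax and EC50. Cstatic was read by graphical interpolation as the concentration giving no change from the inoculum.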

[15] = Ratio of fCmax in NMRI mouse at 30 mg/kg administered every 2 hrs to MIC for Staphylococcus aureus E19977; assay type: functional
Method in brief: (§8)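 Free Cmax/MIC was modelled, not measured. Single-dose subcutaneous plasma curves from NMRI mice were projected to the multiple-dose regimens. Free fraction came from a square-root fit of unbound fraction versus total concentration. Binding was measured by ultrafiltration of mouse plasma spiked with 10–400 mg/liter and held 1 h at 37°C. MIC was for strain E19977.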

Mus musculus [16] = species: Mus musculus; experiment: Protein binding in NMRI mouse at 10 mg/l by ultrafiltration; assay type: ADME, organism-based; settings: in vivo; method in brief: as §6
Staphylococcus aureus [17] = experiment: Bactericidal activity against Staphylococcus aureus E19977 infected in human THP-1 cells assessed as log change in bacterial count after 24 hrs; assay type: functional; method in brief: as §4
[18] = Cmax in NMRI mouse at 300 mg/kg, sc; assay type: ADME, organism-based; parameters: dose 300 mg/kg, route subcutaneous; settings: in vivo; method in brief: as §1
Staphylococcus aureus [19] = experiment: Bactericidal activity against Staphylococcus aureus E19977 assessed as log reduction in bacterial count at 100 times MIC after 24 hrs by time-kill assay; assay type: functional; method in brief: as §5
Staphylococcus aureus [20] = experiment: Bacteriostatic activity against Staphylococcus aureus ATCC 25923 at MIC between 5 to 24 hrs; assay type: functional, organism-based; method in brief: as §7
Staphylococcus aureus [21] = experiment: Bactericidal activity against Staphylococcus aureus ATCC 25923 infected in human THP1 cells assessed as log reduction in bacterial count at 10 times MIC after 24 hrs by time-kill assay; assay type: functional, THP-1; method in brief: as §2
[22] = fT>MIC in Staphylococcus aureus E19977 infected NMRI mouse at 120 mg/kg administered every 24 hrs; assay type: functional; method in brief: as §3
Mus musculus [23] = species: Mus musculus; experiment: Protein binding in NMRI mouse infected with Staphylococcus aureus E19977 at 270 mg/l by ultrafiltration; assay type: ADME, organism-based; settings: in vivo; method in brief: as §6
[24] = Ratio of fCmax in NMRI mouse at 200 mg/kg administered every 4 hrs to MIC for Staphylococcus aureus E19977; assay type: functional; method in brief: as §8
[25] = Ratio of fAUC (24 hrs) in NMRI mouse at 76 mg/kg administered every 2 hrs to MIC for Staphylococcus aureus E19977; assay type: functional
Method in brief: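 Modeled free AUC over 24 h divided by the MIC, not measured directly. Single subcutaneous DCX doses were given to NMRI mice, and plasma was assayed by S. lutea bioassay. Noncompartmental analysis used trapezoidal mean points plus a fitted monoexponential extrapolated to 24 h. Free fraction came from a square-root fit to plasma ultrafiltration binding (10–400 mg/liter spike, 1 h, 37°C). The MIC was measured by broth microdilution at pH 7.4.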

Staphylococcus aureus [26] = experiment: Bactericidal activity against Staphylococcus aureus ATCC 25923 assessed as log reduction in bacterial count at 100 times MIC after 24 hrs by time-kill assay; assay type: functional; method in brief: as §5

With Cc1onc(-c2c(Cl)cccc2Cl)c1C(=O)N[C@@H]1C(=O)N2[C@@H]1SC(C)(C)[C@@H]2C(=O)O [DICLOXACILLIN] the Cmax [1] was 222 µg/mL, the Cmax [2] was 90.1 µg/mL and the FC (Staphylococcus aureus [3]) was less than 1. For the same molecule, the fAUC/MIC [4] was 259.37 h, the “fT>MIC” value [5] was 37.78% and the Activity (Staphylococcus aureus [6]) was “Active”. For the same molecule, the “fT>MIC” value [7] was 75.56%, the FC (Staphylococcus aureus [8]) was 3 and the “fT>MIC” value [9] was 25%. For the same molecule, the “fT>MIC” value [10] was 66.67%, the Activity (Mus musculus [11]) was 93.6% and the EC50 (Staphylococcus aureus [12]) was 0.31 µg/mL (≈ 0.659 µM). For the same molecule, the “fT>MIC” value [13] was 35.28%, the EC50 (Staphylococcus aureus [14]) was 0.06 µg/mL (≈ 0.128 µM) and the Ratio [15] was 6.27. It also gave an Activity (Mus musculus [16]) of 93.9%, an Emax (Staphylococcus aureus [17]) of -1.01 deltalog10CFU/ml and a Cmax [18] of 529 µg/mL. The FC (Staphylococcus aureus [19]) was 3, the Activity (Staphylococcus aureus [20]) was “Active” and the FC (Staphylococcus aureus [21]) was less than 1. For the same molecule, the “fT>MIC” value [22] was 9.44%, the Activity (Mus musculus [23]) was 80.7% and the Ratio [24] was 101.92. It also gave a fAUC/MIC [25] of 227.43 h and an FC (Staphylococcus aureus [26]) of 3.

Source: ChEMBL document CHEMBL1255483, “Intra- and extracellular activities of dicloxacillin against Staphylococcus aureus in vivo and in vitro” (Antimicrob Agents Chemother, 2010)
